These results are taken from ChEMBL document CHEMBL1147686, “Non-peptide calcitonin gene-related peptide receptor antagonists from a benzodiazepinone lead” (Bioorg Med Chem Lett, 2006).

In data set [1] the target is T1, Calcitonin-gene-related peptide receptor, CALCRL/RAMP1 (Homo sapiens, UniProt O60894+Q16602). Kind of data set: Antagonist activity at human cloned CLR/RAMP1 receptor expressed in E10 cells measured as inhibition of CGRP-mediated cAMP production. It is filed as functional, cell-based. Summed up: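 Whole E10 cells stably expressing cloned human CLR/RAMP1; antagonist tested against CGRP-stimulated cAMP production, IC50 from inhibition of the cAMP response.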
T1 sequence (O60894 whole entry): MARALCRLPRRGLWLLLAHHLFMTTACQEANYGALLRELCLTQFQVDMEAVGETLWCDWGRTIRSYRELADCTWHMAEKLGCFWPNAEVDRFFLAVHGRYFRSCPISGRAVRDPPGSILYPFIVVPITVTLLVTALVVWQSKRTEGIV
T1 sequence (Q16602 whole entry): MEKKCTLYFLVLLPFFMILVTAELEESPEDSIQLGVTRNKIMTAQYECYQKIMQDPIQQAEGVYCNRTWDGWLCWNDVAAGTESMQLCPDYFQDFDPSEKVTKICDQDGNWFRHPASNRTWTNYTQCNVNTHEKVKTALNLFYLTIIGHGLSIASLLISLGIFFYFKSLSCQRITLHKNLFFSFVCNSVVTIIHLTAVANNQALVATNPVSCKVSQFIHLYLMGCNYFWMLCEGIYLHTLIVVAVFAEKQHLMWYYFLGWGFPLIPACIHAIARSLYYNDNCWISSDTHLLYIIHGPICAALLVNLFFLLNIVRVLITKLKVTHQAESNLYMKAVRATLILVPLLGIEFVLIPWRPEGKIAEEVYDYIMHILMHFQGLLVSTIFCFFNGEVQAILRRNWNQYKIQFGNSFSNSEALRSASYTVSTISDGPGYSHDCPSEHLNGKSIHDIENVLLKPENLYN

Data set [2] deals with T1, Calcitonin-gene-related peptide receptor, CALCRL/RAMP1. Kind of data set: Displacement of [125I]CGRP from human cloned CLR/RAMP1 receptor expressed in E10 cells. The class given is cell-based. For orientation: In a radioligand displacement assay an active substance lowers the binding of a labelled ligand.
Data set [3] shares this target. Kind of data set: Displacement of [125I]CGRP from human cloned CLR/RAMP1 receptor expressed in SK-N-MC cells at 100 uM. It is filed as cell-based.
The target is the same in data set [4]. Kind of data set: Antagonist activity at human cloned CLR/RAMP1 receptor expressed in E10 cells measured as inhibition of CGRP-mediated cAMP production at 17 uM. The class given is functional, cell-based.
Data set [5] concerns the target Calcitonin-gene-related peptide receptor; CALCRL/RAMP1 (Rattus norvegicus) (UniProt Q63118+Q9JJ74). Kind of data set: Displacement of [125I]CGRP from rat CLR/RAMP1 receptor at 100 uM. It is filed as protein-complex assay.
Data set [6] is described as follows: Half life in iv dosed rat. It is filed as ADME, organism-based. As to conditions: in vivo. Summed up:
(§1)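 Rats received compound intravenously; plasma half-life and clearance derived from the iv profile.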

Data set [7] can be described thus: Clearance in iv dosed rat. The class given is ADME, organism-based. The conditions noted are these: in vivo. A digest of the protocol:
as §1

The nature of data set [8]: Oral bioavailability in rat. The class given is ADME, organism-based. As to conditions: in vivo.
The nature of data set [9]: Cmax in rat. It is filed as ADME, organism-based. As to conditions: in vivo.

SMILES strings stand for the structures.

By IC50 is commonly meant the concentration needed to halve the response being measured. A word on the Ki: it is the dissociation constant of the complex between target and ligand, obtained from inhibition or displacement. The term inhibition denotes how much of the control response was suppressed. A word on the half-life: it is the time in which the quantity being followed falls by half. Usually clearance stands for the volume of plasma or blood freed of the substance per unit of time. A high value points to a high capacity for elimination. Usually bioavailability stands for dose-corrected exposure relative to a reference, in per cent. One may read the Cmax as the peak of the concentration-time curve.

On to `CCN1C(=O)[C@H](NC(=O)N2CCC(N3Cc4ccccc4NC3=O)CC2)N=C(c2ccccc2)c2ccccc21`, for which the half-maximal inhibitory concentration (IC50) in data set [1] was 990 nM. In addition, the Ki in data set [2] is 897 nM.

Regarding `CN1C(=O)[C@@H](NC(=O)N2CCC(N3Cc4ccccc4NC3=O)CC2)N=C(c2ccccc2)c2ccccc21`, the 50% inhibitory concentration (IC50) in data set [1] was 4450 nM. Besides, the Ki in data set [2] is 8400 nM.

For `O=C(N[C@@H]1N=C(c2ccccc2)c2ccccc2N(CC(F)(F)F)C1=O)N1CCC(n2c(=O)[nH]c3ccccc32)CC1`, the IC50 in [1] was 1580 nM. The Ki in [2] was 2370 nM.

Consider `O=C(N[C@H](Cc1cc(Br)c(O)c(Br)c1)C(=O)N1CCN(c2ccccc2)CC1)N1CCC(n2c(O)nc3ccccc32)CC1`, for which, in data set [1], the IC50 is 75 nM. Besides, in data set [2], the Ki is 83 nM.

With `CN1C(=O)[C@H](NC(=O)N2CCC(N3Cc4ccccc4NC3=O)CC2)N=C(c2ccccc2)c2ccccc21`, the half-inhibitory concentration (IC50) in [1] is 3640 nM. In addition, the inhibitory constant (Ki) in data set [2] was 2200 nM.

`O=C(N[C@@H]1N=C(c2ccccc2)c2ccccc2N(CC(F)(F)F)C1=O)N1CCC(N2CCc3ccccc3NC2=O)CC1`: the IC50 in data set [1] is 43 nM. The Ki in [2] is 61 nM.

As to `CC(C)N1C(=O)C(NC(=O)N2CCC(N3Cc4ccccc4N(C)C3=O)CC2)N=C(c2ccccc2)c2ccccc21` (racemic), in [3], the inhibition is 33%.

Take `CN1C(=O)C(NC(=O)N2CCC(n3c(=O)[nH]c4ccccc43)CC2)N=C(c2ccccc2)c2ccccc21` (racemic): the inhibition constant (Ki) in data set [2] is > 13000 nM.

On to `CN1C(=O)[C@H](NC(=O)Nc2ccc3c(c2)CCC2(C3)NC(=O)NC2=O)N=C(c2ccccc2)c2ccccc21` (some centres not stated), for which the inhibition in data set [4] is 57%. Besides, the Ki in data set [2] is 4250 nM.

For the molecule `CC(C)N1C(=O)C(NC(=O)N2CCC(N3Cc4ccccc4NC3=O)CC2)N=C(c2ccccc2)c2ccccc21` (racemic), in [1], the concentration for half-maximal inhibition (IC50) is 1810 nM. Besides, in data set [2], the inhibition constant Ki is 1060 nM.

As to `O=C(N[C@@H]1N=C(c2ccccc2)c2ccccc2N(CC(F)(F)F)C1=O)N1CCC(N2Cc3ccccc3NC2=O)CC1`, the IC50 in data set [1] was 38 nM. Moreover, the Kb in [1] is 77 nM; in data set [1] (read-out: pA2 (converted)) it was 79.4 nM. Moreover, in data set [5], the inhibition is 35%. The half-life in [6] is 1.7 h. Moreover, the clearance in data set [7] was found to be 20 mL/min/kg. The molecule also yielded a bioavailability in [8] of 10%. In data set [9], this molecule had a maximum concentration (Cmax) of 240 nM. Further, the Ki in data set [2] is 44 nM.
